The values below come from PMC5079036 (Journal of the American Heart Association: Cardiovascular …, 2016).

Series [1] relates to humans. As to conditions: TRPV1 antagonist; cited from earlier work.
In series [2] the test system is Male Sprague‐Dawley rats. Put plainly: In vivo myocardial infarction rodent model. The arrangement: species or system rat.
In series [3] the test system is primary neonatal cardiomyocytes (PNCMs). Put plainly: Live cell imaging of mitochondrial membrane potential under normoxia. The class given is cell-based, rat. A digest of the protocol:
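Neonatal rat cardiomyocytes (pups 1–3 days old) were plated on glass coverslips at 150 000 cells per dish. Cells were loaded with TMRE 150 nmol/L for 30 min at 37°C, then washed. Imaging was single-cell in a chamber at 37°C, 5% pco₂ and 21% po₂. Inhibitor (1 μmol/L) was added 10 min before the TRPV1 agonist (1 μmol/L). Images were taken every 5 min over 30 min and normalized to baseline (=1). n=3 biological replicates.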

The subject of series [4] is isolated rat hearts. Nature of the series: Isolated heart model of ischemia–reperfusion injury. As to conditions: capsaicin 0.1 μmol/L, unpaced hearts, vs vehicle DMSO; n=4.

Each structure is given as a SMILES string.

In the case of `CC(=O)Nc1nc2c(Oc3cc(-c4ccc(C(F)(F)F)cc4)ncn3)cccc2s1` [AMG517], in series [1], the “Body temperature effect in humans” value was “caused sudden hyperthermia in humans that persisted for days”.
As for `Oc1cc2c(cc1O)CN(C(=S)NCCc1ccc(Cl)cc1)CCC2` [CPZ, capsazepine], in series [2] (CPZ 3 mg/kg or CsA 2.5 mg/kg before capsaicin 0.3 mg/kg), the “Effect on heart rate change afforded by capsaicin” value is given as “reduced the change in heart rate”. In addition, in series [3] (CPZ 1 μmol/L or CsA 1 μmol/L 10 minutes prior to CAP 1 μmol/L, n=3), the “Effect on capsaicin-induced change in mitochondrial membrane potential (TMRE)” value is “blocked”.
On to `COc1cc(CNC(=O)CCCC/C=C/C(C)C)ccc1O` [CAP, capsaicin], for which the “Change in heart rate after CAP administration” value in series [2] (CAP 0.1-3.0 mg/kg iv, n=6 per group) is listed as “increased heart rate when given intravenously”. In series [2] (given 5 minutes before reperfusion (CAP 0.3, CsA 2.5, V1‐cal 1 mg/kg iv)), the “infarct size reduction compared with control” value turned out to be 27%. Moreover, the “Heart rate during first 15 minutes of infusion” value in series [4] is “increased heart rate during the first 15 minutes of infusion”. In addition, the “Mitochondrial membrane potential (TMRE fluorescence)” value in series [3] (capsaicin 0.1–10 μmol/L, 30 min, normoxia, 3 biological replicates) is listed as “decreased mitochondrial membrane potential”.
